One data set has as its target rhIDO1 (Homo sapiens, UniProt P14902). The experiment in a line: Enzyme assay. It counts as biochemical. The note with it: read-out: IC50 value on rhIDO1; cell-free; 200 μM L-Trp.
The next data set relates to A172 (TDO). The experiment in a line: Cell-based Kyn production assay in A172 cells. Further details: species or system human. The conditions noted are these: A172 cells expressing TDO. In short, it runs like this:
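TDO-dependent Kyn production: A172 cells were seeded and grown 24 h, exposed to test compound for 1 h, then given L-Trp (final 524 μM) without cytokine and cultured 24 h. Kyn was detected by Ehrlich reaction, adding aqueous 7% CCl₃COOH mixed 2:5 with 2% p-dimethylaminobenzaldehyde in acetic acid, and absorbance read at 460 nm. Triplicate samples; 3 independent experiments.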

Data set [1] concerns the target T1, rhTDO (Homo sapiens, UniProt P48775). Put plainly: Kinetics analysis. The conditions noted are these: Lineweaver-Burk plot; 680C91 0.5 and 1 μM, PVZB3001 1 and 2 μM. The data set is classed as biochemical. The gist of the method: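 Mode of inhibition was taken from Lineweaver–Burk plots of the recombinant human enzyme, plotting inverse initial rate against inverse L-Trp concentration with or without test compound. DMSO served as control.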

For data set [2], the system named is A172 cells expressing IDO1 and TDO. The experiment in a line: Kyn production in A172 cells expressing IDO1 and TDO by IFN-γ stimulation. The data set is classed as cell-based, human. The note with it: IFN-γ 10 ng/mL; 524 μM L-Trp, 24 hours. In short, it runs like this: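 A172 cells, grown 24 h after seeding, were given test compound 1 h before co-addition of L-Trp (final 524 μM) and IFN-γ (final 10 ng/mL) to express IDO1 and TDO. After 24 h, Kyn was quantified by Ehrlich reaction (CCl₃COOH plus p-dimethylaminobenzaldehyde in acetic acid) at 460 nm. IFN-γ-stimulated, DMSO-treated cells served as control. Triplicates; 3 independent experiments.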

Data set [3] has as its system TDO. The experiment in a line: TDO mRNA expression in A172 cells. The note with it: for TDO expression: mRNA and Western blot (Supplemental Figure 2). The data set is classed as cell-based, human.
Data set [4] relates to NK-92MI cells. The experiment in a line: NK-92MI viability after addition of Kyn. The conditions noted are these: 72 h after addition of Kyn. It counts as cell-based, human.
In data set [5] the test system is NK-92MI cells. Put plainly: Granzyme B production assay in NK-92MI. The data set is classed as cell-based, human. The conditions noted are these: NK-92MI treated with Kyn 72 h, then 5.5 h fresh medium; ELISA. The gist of the method:
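NK-92MI cells were pre-cultured for 72 h with Kyn, then moved to fresh medium without Kyn for 5.5 h. Culture supernatant was collected and granzyme B quantified with a human granzyme B ELISA following the kit protocol.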
In general terms: ELISA stands for enzyme-linked immunosorbent assay.

The target of data set [6] is T1, rhTDO. Put plainly: Enzyme assay. It counts as biochemical.
The subject of another data set is CT26-Ido1 tumors. Put plainly: Antitumor activity in mice bearing CT26-Ido1 tumors. It counts as in vivo, mouse. The note with it: oral, 50.0 mg/kg. In short, it runs like this: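 Female BALB/c mice (6 weeks) received 1 × 10⁵ CT26-Ido1 cells s.c. in the right and left dorsal regions. On day 6 they were randomised (n = 8) to vehicle or 12.5, 25 or 50 mg/kg p.o. once daily. Caliper diameters were taken every 2 days to day 14, with V = (W² × L)/2. Tumours were weighed on day 14 and %IR was taken from mean tumour weights versus vehicle. Body weight every 2 days was expressed relative to day 1. Tumour Kyn and Trp were measured by ELISA after dissociation in PBS.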

The subject of a further data set is A172 cells. The experiment in a line: Cell viability assay. The data set is classed as cell-based, human. The gist of the method: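 A172 cells were seeded and grown 24 h, then given test compound for 1 h before L-Trp (final 524 μM), with no IFN-γ. After 24 h of culture, WST-8 was added for 40–60 min at 37°C and absorbance read at 450 nm. Triplicate samples; 3 independent experiments.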

Data set [7] relates to TDO. The experiment in a line: Western blot of TDO protein in A172 cells. The data set is classed as cell-based, human. The conditions noted are these: at 1000 nM. In short, it runs like this: (§1)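 Cells were lysed in RIPA buffer with protease inhibitors. Lysate (20–30 μg protein/lane) was separated by polyacrylamide gel electrophoresis and transferred to PVDF. Membranes were blocked with 5% skim milk or a signal-enhancing blocking reagent, then probed with primary antibody overnight at 4°C and secondary antibody 1 h at room temperature. Bands were visualised by ECL imaging.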

Another data set deals with ERK1/2. The experiment in a line: Western blot of ERK1/2 phosphorylation in A172 cells. The data set is classed as cell-based, human. The gist of the method: as §1
A general note: In western blotting, separated proteins are transferred to a membrane and probed.

Entries after “also recorded” stand apart in the source; their conditions may differ. Some results are limits rather than exact numbers.

T1 sequence (P48775 whole entry): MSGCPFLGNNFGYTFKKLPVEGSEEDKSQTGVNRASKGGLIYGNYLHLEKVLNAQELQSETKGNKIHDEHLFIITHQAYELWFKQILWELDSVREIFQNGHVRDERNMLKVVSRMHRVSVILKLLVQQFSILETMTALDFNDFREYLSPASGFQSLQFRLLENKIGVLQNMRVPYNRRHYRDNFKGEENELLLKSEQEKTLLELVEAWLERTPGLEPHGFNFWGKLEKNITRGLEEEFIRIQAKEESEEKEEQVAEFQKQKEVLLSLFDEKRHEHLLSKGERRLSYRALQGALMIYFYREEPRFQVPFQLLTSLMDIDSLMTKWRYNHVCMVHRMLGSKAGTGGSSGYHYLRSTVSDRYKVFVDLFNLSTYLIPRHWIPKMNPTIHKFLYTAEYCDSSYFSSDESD
Chain of rhIDO1 (P14902 whole entry): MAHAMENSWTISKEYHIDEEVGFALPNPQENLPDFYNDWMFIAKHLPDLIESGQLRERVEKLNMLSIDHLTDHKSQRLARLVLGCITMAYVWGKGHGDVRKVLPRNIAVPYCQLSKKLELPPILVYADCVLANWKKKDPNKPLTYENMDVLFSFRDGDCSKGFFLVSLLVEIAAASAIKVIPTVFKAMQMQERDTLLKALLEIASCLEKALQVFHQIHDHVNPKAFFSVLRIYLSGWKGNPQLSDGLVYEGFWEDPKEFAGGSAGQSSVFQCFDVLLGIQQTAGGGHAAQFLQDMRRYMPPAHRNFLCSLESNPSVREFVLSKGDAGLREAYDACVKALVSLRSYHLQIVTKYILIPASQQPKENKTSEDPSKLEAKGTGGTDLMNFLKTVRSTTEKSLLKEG

As for `Fc1ccc2c(/C=C/c3cccnc3)c[nH]c2c1` [680C91], the IC50 at rhIDO1 was above 10 µM. Moreover, the “Kyn production in A172 cells (in words)” value with A172 (TDO) is recorded as “reduced”. Besides, the “Inhibition pattern against TDO” value at rhTDO [1] is reported as “competitive inhibition”. Also, the “Kyn production in A172 cells expressing both IDO1 and TDO (in words)” value in data set [2] is reported as “decreased Kyn production; also recorded: Partial inhibition of Kyn production”.

As to `Cc1cc(C(=O)NOCCO)c(Nc2ccc(I)cc2F)n(C)c1=O` [AZD8330], the “Kyn production in A172 cells (in words)” value in the data set on A172 (TDO) is “attenuated Kyn production”. In addition, the TDO expression entry in the data set with TDO [3] is “reduction of TDO expression”.

On to `Nc1ccccc1C(=O)CC(N)C(=O)O` (stereo not shown) [Kyn, Kynurenine], for which the “Viability of NK-92MI cells” value in the data set with NK-92MI cells [4] is recorded as “reduced”. For the same molecule, in the data set with NK-92MI cells [5], the “Granzyme B production” value was “reduced”.

In the case of `Cn1c(=O)c(F)c(Nc2ccc(I)cc2F)c2c(=O)n(C[C@@H](O)CO)cnc21` [TAK-733], the “Kyn production in A172 cells (in words)” value in the data set on A172 (TDO) is “attenuated Kyn production”. Besides, in the data set on TDO [3], the TDO expression entry is given as “reduction of TDO expression”.

Turning to `NS(=O)(=O)NCCNc1nonc1C(=NO)Nc1ccc(F)c(Br)c1` [epacadostat], the “Enzymatic activity of TDO” value on rhTDO [6] (at 1 μM or higher concentrations) is given as “inhibited the enzymatic activity of TDO”. Besides, the “Kyn production in A172 cells expressing both IDO1 and TDO (in words)” value in data set [2] is listed as “decreased Kyn production; also recorded: inhibited Kyn production more effectively”. Moreover, the Antitumor effect entry in the data set with CT26-Ido1 tumors is on record as “moderate effect without statistical significance”.

Turning to `CC(=O)Nc1cccc(-n2c(=O)n(C3CC3)c(=O)c3c(Nc4ccc(I)cc4F)n(C)c(=O)c(C)c32)c1` [trametinib], the “Inhibitory activity against rhTDO (in words)” value at rhTDO [6] (cell-free assay) is given as “did not inhibit”. The “Kyn production in A172 cells (in words)” value with A172 (TDO) was “decreased Kyn production in a dose-dependent manner”. Also, the “Cell viability of A172 cells (in words)” value in the data set on A172 cells is recorded as “without reducing cell viability”. Moreover, in the data set with TDO [3] (at 100 nM), the “TDO mRNA expression” value was “downregulated”. The TDO protein expression result in the data set with TDO [7] was “downregulated”. Further, the ERK1/2 phosphorylation result with ERK1/2 is given as “inhibition of ERK1/2 phosphorylation”.

One may read the IC50 as the concentration needed to halve the response being measured.

These data come from paper PMC9716449 (International Journal of Tryptophan Research : IJTR, 2022).
